The source of these data is ChEMBL document CHEMBL3120107, “Cytotoxic cardiac glycosides and coumarins from Antiaris toxicaria” (2014).

One assay deals with CAKI-1. The assay can be described thus: Cytotoxicity against human CAKI-1 cells assessed as growth inhibition after 72 hrs by SRB assay. In kind it is functional. The following applies: for EC50: Homo sapiens, CAKI-1, 72 h, read-out: ED50 (the source's name). In a few lines:
(§1)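 Sulforhodamine B assay run by NCI-validated procedure. Cells grown at 37 °C under humidified 5% CO2 in RPMI-1640 with 25 mM HEPES, […] (w/v) sodium bicarbonate, 10% (v/v) FBS and 100 μg/mL kanamycin. Compounds came from DMSO stocks, with final DMSO ≤ 1% (v/v). Continuous exposure for 72 h. ED50 (μg/mL, 50% cell-number reduction) interpolated from dose-response data. Triplicate tests. Doxorubicin served as positive control.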

For another assay, the system named is SK-MEL-2. The assay can be described thus: Cytotoxicity against human SK-MEL-2 cells assessed as growth inhibition after 72 hrs by SRB assay. In kind it is functional. The following applies: for EC50: Homo sapiens, SK-MEL-2, 72 h, read-out: ED50 (the source's name). In short, it runs like this:
as §1

A further assay deals with 1A9. Kind of assay: Cytotoxicity against human 1A9 cells assessed as growth inhibition after 72 hrs by SRB assay. In kind it is functional. To be noted: for EC50: Homo sapiens, 1A9, 72 h, read-out: ED50 (the source's name). In a few lines:
as §1

Another assay relates to KBVIN. Kind of assay: (§2) Cytotoxicity against human KBVIN cells assessed as growth inhibition after 72 hrs by SRB assay. In kind it is functional. In short, it runs like this:
as §1

In the next assay the test system is MCF7. Kind of assay: Cytotoxicity against human MCF7 cells assessed as growth inhibition after 72 hrs by SRB assay. The class given is functional. The following applies: Homo sapiens, MCF7, 72 h; read-out: ED50 (the source's name). In a few lines:
as §1

Assay [1] is described as follows: Cytotoxicity against human […] cells assessed as growth inhibition after 72 hrs by SRB assay. The following applies: Homo sapiens, HCT9, 72 h; read-out: ED50 (the source's name). In kind it is functional. In a few lines:
as §1

For a further assay, the system named is A549. The assay can be described thus: Cytotoxicity against human A549 cells assessed as growth inhibition after 72 hrs by SRB assay. In kind it is functional. The following applies: Homo sapiens, A549, 72 h; read-out: ED50 (the source's name). In short, it runs like this: as §1
The test system of the next assay is PC-3. Kind of assay: Cytotoxicity against human PC3 cells assessed as growth inhibition after 72 hrs by SRB assay. In kind it is functional. In short, it runs like this:
as §1

Assay [2] in a line: Cytotoxicity against human U87MG cells assessed as growth inhibition after 72 hrs by SRB assay. In kind it is functional, U-87MG ATCC. The following applies: Homo sapiens, U-87 MG, 72 h; read-out: ED50 (the source's name). In a few lines:
as §1

The nature of assay [3]: as §2. In kind it is functional. The following applies: Homo sapiens, KBVIN, 72 h; read-out: ED50 (the source's name). In a few lines:
as §1

A further assay has as its system KB. Kind of assay: Cytotoxicity against human KB cells assessed as growth inhibition after 72 hrs by SRB assay. In kind it is functional. To be noted: Homo sapiens, KB, 72 h; read-out: ED50 (the source's name). In short, it runs like this: as §1

In brackets after ≈: the same amount, converted by molar mass. Activity calls are given as the source filed them. No cut-off for these calls is given here. A value given as a limit tells only on which side of the number the result lay.

In the case of `COc1c(CC(O)C(C)(C)O)cc2ccc(=O)oc2c1O` (centres undefined), the EC50 in the assay with CAKI-1 is 1.5 µg/mL (≈ 5.1 µM); in the assay with SK-MEL-2, 1.3 µg/mL (≈ 4.42 µM); in the assay with 1A9, 1.5 µg/mL (≈ 5.1 µM); with MCF7 it was greater than 20 µg/mL; in assay [1] it was 6.7 µg/mL (≈ 22.8 µM); with A549, 10.8 µg/mL (≈ 36.7 µM). The “growth inhibition (GI)” value in the assay on KBVIN is “inactive”.

Take `CC(C)(O)[C@@H]1Cc2cc3ccc(=O)oc3cc2O1` [MARMESIN]: the “growth inhibition (GI)” value with CAKI-1, in the assay on SK-MEL-2, in the assay on 1A9, with PC-3 and with KBVIN was “inactive” in each case. Besides, the EC50 in the assay on MCF7 and in the assay on A549 was greater than 20 µg/mL each time.

Turning to `C[C@@H]1O[C@H](O[C@H]2CC[C@@H]3[C@H]4CC[C@]5(C)[C@@H](C6=CC(=O)OC6)CC[C@]5(O)[C@@H]4CC[C@]3(O)C2)[C@H](O)[C@H](O)[C@H]1O` [ANTIAROSIDE I], the EC50 is 1.1 µg/mL (≈ 2.1 µM) in the assay with CAKI-1; 3.6 µg/mL (≈ 6.89 µM) in assay [2]; 0.3 µg/mL (≈ 0.574 µM) in the assay with SK-MEL-2; 0.83 µg/mL (≈ 1.59 µM) with 1A9; 0.9 µg/mL (≈ 1.72 µM) in the assay on PC-3 (Homo sapiens, PC-3, 72 h, read-out: ED50 (the source's name)); 2.3 µg/mL (≈ 4.4 µM) in [3]. Besides, the EC50 with MCF7 is 1.3 µg/mL (≈ 2.49 µM); with KB, 2 µg/mL (≈ 3.83 µM); in [1] it was 2.9 µg/mL (≈ 5.55 µM); in the assay with A549, 0.36 µg/mL (≈ 0.689 µM).
